This is an account of results in ChEMBL document CHEMBL2311425, “Histone deacetylase (HDAC) inhibitors with a novel connecting unit linker region reveal a selectivity profile for HDAC4 and HDAC5 with improved activity against chemoresistant cancer cells” (J Med Chem, 2013).

Experiment [1] has as its system A2780. The experiment in a line: Cytotoxicity against human A2780 cells after 72 hrs by MTT assay. The format is functional, cell-based. The settings on record: A2780, 72 h.
Experiment [2] has as its target Histone deacetylase. Put plainly: Inhibition of HDAC in human A2780 cells after 18 hrs by fluorescence assay. It counts as cell-based.
The subject of experiment [3] is A2780 CisR (Homo sapiens). Put plainly: cells. The settings on record: 72 h.
Experiment [4] addresses Histone deacetylase. Put plainly: Inhibition of HDAC in cisplatin resistant human A2780 cells after 18 hrs by fluorescence assay. The format is cell-based.
Experiment [5] concerns A2780. Put plainly: Cytotoxicity against cisplatin resistant human A2780 cells up to 100 uM after 72 hrs by MTT assay. It counts as functional, cell-based. The procedure, abridged: (§1)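 A2780 or its cisplatin-resistant subclone A2780CisR, seeded 5000 cells/well, grown in RPMI 1640 with 10% FCS at 37 °C, 5% CO2. Compound exposure began 24 h after seeding and lasted 72 h. MTT (5 mg/mL in PBS) was added, formazan dissolved in DMSO, absorbance read at 544 and 690 nm. IC50 from four-parameter logistic fit, ≥3 experiments in triplicate.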

The subject of experiment [6] is A2780. The experiment in a line: Cytotoxicity against human A2780 cells up to 100 uM after 72 hrs by MTT assay. It counts as functional, cell-based. The procedure, abridged: as §1

Molecules are shown by their SMILES. Calls of active or inactive are those of the source. No cut-off for these calls is given here.

With `Cc1ccc(C(=O)NOCCCCCC(=O)NO)cc1`, the IC50 was found to be 4.09 µM in experiment [1], 4.21 µM in experiment [2], 5 µM in experiment [3] and 3.46 µM in experiment [4].

Turning to `O=C(CCCCCONC(=O)c1ccc(F)cc1)NO`, the half-maximal inhibitory concentration (IC50) in experiment [1] worked out at 16.4 µM; in experiment [2], 2.57 µM; in experiment [3], 60.3 µM; in experiment [4], 2 µM.

With `CC(C)c1ccc(C(=O)NOCCCCCC(=O)NO)cc1`, the half-maximal inhibitory concentration (IC50) in experiment [1] was 4.13 µM; in experiment [2] it was 0.6 µM; in experiment [3], 4.96 µM; in experiment [4] it was 0.5 µM.

Consider `CC(C)(C)c1ccc(NC(=O)NOCCCCCC(=O)NO)cc1`, for which the IC50 in experiment [1] is 6.34 µM; in experiment [2], 1.41 µM; in experiment [3] it was 8.8 µM; in experiment [4], 1.32 µM.

As to `Cc1ccccc1C(=O)NOCCCCCC(=O)NO`, the 50% inhibitory concentration (IC50) in experiment [1] is 25.6 µM; in experiment [2], 17.1 µM; in experiment [3] it was 33.8 µM; in experiment [4] it was 15.4 µM.

For the compound `O=C(CCCCCONC(=O)c1ccc(C(F)(F)F)cc1)NO`, the half-inhibitory concentration (IC50) in experiment [1] stood at 9.53 µM; in experiment [2] it was 2.09 µM; in experiment [3], 30.8 µM; in experiment [4], 1.95 µM.

`Cc1ccccc1NC(=O)NOCCCCCC(=O)NO`: the IC50 in experiment [1] turned out to be 23 µM; in experiment [2], 11.7 µM; in experiment [3], 30.1 µM; in experiment [4], 8.86 µM.

`O=C(CCCCONC(=O)Nc1ccccc1)NO`: the concentration for half-maximal inhibition (IC50) in experiment [1] was 62.6 µM; in experiment [2], 15.2 µM; in experiment [3], 35.2 µM; in experiment [4], 16.6 µM.

Consider `COc1ccc(NC(=O)NOCCCCCC(=O)O)cc1`, for which the half-maximal inhibitory concentration (IC50) in experiment [1] and in experiment [3] was above 100 µM throughout. The outcome in experiment [5] and in experiment [6] was inactive.

Turning to `O=C(CCCCCONC(=O)c1ccccc1)NO`, the concentration for half-maximal inhibition (IC50) is 8.33 µM in experiment [1], 1.58 µM in experiment [2], 5.72 µM in experiment [3] and 1.26 µM in experiment [4].

`Nc1ccccc1NC(=O)CCCCCONC(=O)Nc1ccccc1`: the IC50 in experiment [1] is 62.5 µM; in experiment [2], 34 µM; in experiment [3], 86.9 µM; in experiment [4] it was 43.9 µM.

Consider `O=C(O)CCCCCONC(=O)Nc1ccccc1`, for which the IC50 in experiment [1] is 23.5 µM; in experiment [2], above 100 µM; in experiment [3] it was 72.5 µM; in experiment [4], above 100 µM.

In the case of `Cc1cccc(NC(=O)NOCCCCCC(=O)NO)c1`, the IC50 was 8.33 µM in experiment [1], 7.63 µM in experiment [2], 8.12 µM in experiment [3] and 5.38 µM in experiment [4].

Turning to `CC(/C=C/C(=O)NO)=C\[C@@H](C)C(=O)c1ccc(N(C)C)cc1` [TRICHOSTATIN], the concentration for half-maximal inhibition (IC50) in experiment [1] was found to be 0.29 µM; in experiment [3], 0.22 µM.

On to `O=C(O)CCCCCONC(=O)Nc1ccc(F)cc1`, for which the IC50 in experiment [1] was 67.8 µM; in experiment [2], above 100 µM; in experiment [3], 73.1 µM; in experiment [4], above 100 µM.

Take `O=C(CCCCCONC(=O)Nc1ccccc1)Nc1ccccc1O`: the IC50 in experiment [1] stood at 35 µM; in experiment [2], 34 µM; in experiment [3], 84.6 µM; in experiment [4], 43.9 µM.

On to `O=C(CCCCCONC(=O)Nc1cnc2ccccc2c1)NO`, for which the half-inhibitory concentration (IC50) in experiment [1] turned out to be 10.8 µM; in experiment [2], 1.07 µM; in experiment [3], 11.6 µM; in experiment [4], 0.85 µM.

As to `COc1ccc(NC(=O)NOCCCCCC(=O)NO)cc1`, the IC50 is 10.3 µM in experiment [1], 6.64 µM in experiment [2], 18.2 µM in experiment [3] and 5.73 µM in experiment [4].

Take `CN(O)C(=O)CCCCCONC(=O)Nc1ccccc1`: the IC50 in experiment [1] is 87.9 µM; in experiment [2], above 100 µM; in experiment [3], above 100 µM; in experiment [4], above 100 µM.

`O=C(CCCCCONC(=O)Nc1cccc2ccccc12)NO`: the half-inhibitory concentration (IC50) was found to be 7.63 µM in experiment [1], 1.06 µM in experiment [2], 7.87 µM in experiment [3] and 0.9 µM in experiment [4].

As for `O=C(CCCCCONC(=O)Nc1ccc(F)cc1)NO`, the concentration for half-maximal inhibition (IC50) was found to be 9.05 µM in experiment [1], 2.04 µM in experiment [2], 9.34 µM in experiment [3] and 1.66 µM in experiment [4].

As for `O=C(O)CCCCCONC(=O)Nc1cccc2ccccc12`, the 50% inhibitory concentration (IC50) in experiment [1] and in experiment [3] was above 100 µM in each case. The result in experiment [5] and in experiment [6] was inactive.

On to `CC(C)c1ccc(NC(=O)NOCCCCCC(=O)NO)cc1`, for which the concentration for half-maximal inhibition (IC50) was 27.1 µM in experiment [1], 2.86 µM in experiment [2], 58.8 µM in experiment [3] and 2.05 µM in experiment [4].

For the compound `Cc1cc(C)cc(NC(=O)NOCCCCCC(=O)NO)c1`, the IC50 in experiment [1] amounted to 2.43 µM; in experiment [2] it was 5.27 µM; in experiment [3], 5.11 µM; in experiment [4], 4.64 µM.

Take `O=C(CCCCCONC(=O)Nc1ccccc1)NO`: the IC50 in experiment [1] was found to be 8.47 µM; in experiment [2] it was 1.7 µM; in experiment [3], 5.47 µM; in experiment [4], 1.71 µM.

As for `O=C(CCCCCONC(=O)NNc1ccccc1)NO`, the 50% inhibitory concentration (IC50) worked out at 34.9 µM in experiment [1], 5.86 µM in experiment [2], 42.4 µM in experiment [3] and 4.95 µM in experiment [4].

On to `Cc1ccc(NC(=O)NOCCCCCC(=O)O)cc1`, for which the IC50 in experiment [1] and in experiment [3] was above 100 µM in each case. The result in experiment [5] and in experiment [6] was inactive.

Consider `Cc1ccc(NC(=O)NOCCCCCC(=O)NO)cc1`, for which the IC50 came to 8.05 µM in experiment [1], 1.45 µM in experiment [2], 10.2 µM in experiment [3] and 1.43 µM in experiment [4].
